Data reported in PMC2791397 (Biochimica et biophysica acta, 2009).

Tests used:
yeast cells = assay: Cellular growth in the presence of varying concentrations of 3-AT; type: cell-based, budding yeast Saccharomyces cerevisiae; settings: 30°C, three to five days
Procedure, shortened: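 BY4742-background strains (MATα his3Δ1 leu2Δ0 lys2Δ0 ura3Δ0; isogenic MATa dot1Δ or hmt1Δ) made HIS+ by transformation with a 1.75 kb HIS3 fragment. GCN5 deleted with a gcn5::hisG-URA3-hisG fragment. Log-phase cells from rich medium were serially diluted, spotted onto SC –His plates containing varying 3-AT concentrations, and scored for growth.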

[1] = tested on: Imidazoleglycerol-phosphate dehydratase (His3p); settings: cited from earlier work
Hmt1p = Hmt1p (Saccharomyces cerevisiae, UniProt P38074); assay: Kinetic studies of Hmt1p-mediated H4 peptide methylation; type: biochemical, budding yeast Saccharomyces cerevisiae; settings: peptide 0.01 to 10 μM, 3.3 μM 3H-SAM, app. 25 ng GST-Hmt1p, pH 8.0, 30°C, 3 min; Hanes/Wolffe plot; average, n ranging from 2 to 8
Chain of Hmt1p (P38074 whole entry): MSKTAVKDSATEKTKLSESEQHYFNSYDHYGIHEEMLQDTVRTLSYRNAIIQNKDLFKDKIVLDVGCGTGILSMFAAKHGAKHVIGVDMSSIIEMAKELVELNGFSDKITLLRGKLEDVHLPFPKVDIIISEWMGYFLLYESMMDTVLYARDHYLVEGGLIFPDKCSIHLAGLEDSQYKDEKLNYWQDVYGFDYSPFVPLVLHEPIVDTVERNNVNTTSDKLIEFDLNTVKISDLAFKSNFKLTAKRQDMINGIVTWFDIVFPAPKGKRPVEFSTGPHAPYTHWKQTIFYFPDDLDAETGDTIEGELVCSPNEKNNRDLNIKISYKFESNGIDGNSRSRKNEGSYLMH

Compound | sensitivity to 3-AT, dot1 deletion (yeast cells; dot1! cells, SC -His plates) | sensitivity to 3-AT, gcn5 deletion (yeast cells; gcn5! cells, SC -His plates) | resistance to 3-AT, gcn5 hmt1 double knockout (yeast cells; gcn5! hmt1! cells vs gcn5! strain, SC -His plates) | sensitivity to 3-AT, hmt1 deletion (yeast cells; hmt1! cells, 20- and 40-mM 3-AT plates, SC -His) | inhibition of Imidazoleglycerol-phosphate dehydratase [1] | Km (Hmt1p) [nM]
Nc1nc[nH]n1 [3-AT, 3-amino-1,2,4-triazole] | did not have an obvious effect | hypersensitive | significantly higher resistance to 3-AT | sustain higher concentrations of 3-AT | competitive inhibitor | –
Ac.K8: synthetic histone H4 peptide (residues 1–18) with acetyllysine at position 8 | – | – | – | – | – | 59 ± 20
